From ChEMBL document CHEMBL2029339, “Acylthiourea, acylurea, and acylguanidine derivatives with potent hedgehog inhibiting activity” (J Med Chem, 2012) come the findings set out here.

In assay [1] the target is Smoothened (Mus musculus) (UniProt P56726). As to the kind of experiment: Inhibition of Smo-mediated Hh signaling in mouse Shh-light2 cells by luciferase reporter gene assay. On the technique in general: A reporter such as luciferase makes a cellular process visible.
Assay [2] has as its system C3H 10T1/2. As to the kind of experiment: Inhibition of SAG-induced differentiation of mouse mesenchymal pluripotent C3H10T1/2 cells to alkaline phosphatase positive oeseoblasts after 6 days. The following applies: C3H 10T1/2, 6 days.
The target in assay [3] is Smoothened (Mus musculus) (UniProt P56726). As to the kind of experiment: Antagonist activity at Smo receptor.
Assay [4] has as its system C3H 10T1/2. Nature of the assay: Inhibition of SAG-induced differentiation of mouse mesenchymal pluripotent C3H10T1/2 cells to alkaline phosphatase positive oeseoblasts at 10 uM after 6 days. To be noted: C3H 10T1/2, 6 days.
A short description of assay [5]: Antiproliferative activity against SAG-induced rat cerebellar granule cell precursors by [3H]-thymidine incorporation assay. The assay is classed as functional. The procedure, abridged: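 Primary rat cerebellar granule cell precursors stimulated with SAG (0.01 μM) together with increasing concentrations of test compound. Proliferation read as [3H]-thymidine incorporation, expressed as % of maximal SAG response. Quadruplicates, n = 3–10 independent experiments. IC50 and Hill coefficient obtained by curve fitting.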
(Dividing cells build labelled thymidine or BrdU into new DNA.)

Assay [6] concerns the target Smoothened (Mus musculus) (UniProt P56726). Nature of the assay: Inhibition of Smo-mediated Hh signaling in mouse Shh-light2 cells at 3 uM by luciferase reporter gene assay. To be noted: Shh Light II.
For assay [7], the species on record is Rattus norvegicus. Nature of the assay: Antiproliferative activity against rat cerebellar granule cell precursors at 1 uM by [3H]-thymidine incorporation assay. The assay is classed as functional.
Assay [8] concerns the target Smoothened (Mus musculus) (UniProt P56726). As to the kind of experiment: Inhibition of Smo-mediated Hh signaling in mouse Shh-light2 cells at 0.3 uM by luciferase reporter gene assay. The following applies: Shh Light II.
Assay [9] addresses Protein smoothened (Homo sapiens, UniProt Q99835). As to the kind of experiment: Displacement of BODIPY-labelled cyclopamine from human Smo receptor expressed in HEK293 cells after 2 hrs by fluorescence microscopy. The assay is classed as cell-based. The procedure, abridged: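 HEK293 cells stably expressing human Smo, grown on poly-D-lysine coverslips and fixed in 4% paraformaldehyde. BODIPY fluorescence above the no-probe background, normalized to DAPI nuclear area in 3–4 fields per coverslip, given as % of probe-alone signal.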

The nature of assay [10]: Ratio of Cur61414 IC50 to compound IC50 for inhibition of SAG-induced rat cerebellar granule cell precursors by [3H]-thymidine incorporation assay. The class given is functional.
The nature of assay [11]: Ratio of cyclopamine IC50 to compound IC50 for inhibition of SAG-induced rat cerebellar granule cell precursors by [3H]-thymidine incorporation assay. The class given is functional.

Calls of active or inactive are those of the source. No cut-off for these calls is given here.

Chain of Smoothened (Mus musculus) (P56726 whole entry, looked up): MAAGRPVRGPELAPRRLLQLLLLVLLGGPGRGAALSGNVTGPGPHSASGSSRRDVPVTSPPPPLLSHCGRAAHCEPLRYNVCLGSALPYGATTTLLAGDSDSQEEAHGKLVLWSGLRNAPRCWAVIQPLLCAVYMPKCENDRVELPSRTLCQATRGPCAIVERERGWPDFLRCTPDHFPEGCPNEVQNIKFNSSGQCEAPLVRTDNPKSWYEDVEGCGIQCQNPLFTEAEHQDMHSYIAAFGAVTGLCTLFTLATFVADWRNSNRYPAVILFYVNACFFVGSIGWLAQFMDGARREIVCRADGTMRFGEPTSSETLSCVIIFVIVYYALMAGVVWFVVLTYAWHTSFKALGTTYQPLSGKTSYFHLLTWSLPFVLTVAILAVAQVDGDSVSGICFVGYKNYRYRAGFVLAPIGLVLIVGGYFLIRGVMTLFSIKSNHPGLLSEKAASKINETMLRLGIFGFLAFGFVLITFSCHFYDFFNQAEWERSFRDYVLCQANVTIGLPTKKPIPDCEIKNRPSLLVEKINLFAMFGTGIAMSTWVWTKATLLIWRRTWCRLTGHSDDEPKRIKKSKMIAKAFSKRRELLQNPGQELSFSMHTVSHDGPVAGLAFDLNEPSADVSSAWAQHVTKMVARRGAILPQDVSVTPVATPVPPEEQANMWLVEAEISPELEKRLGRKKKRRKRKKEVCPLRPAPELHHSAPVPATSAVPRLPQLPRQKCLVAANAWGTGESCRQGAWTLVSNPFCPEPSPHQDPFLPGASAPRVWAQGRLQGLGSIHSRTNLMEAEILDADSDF
Chain of Protein smoothened (Q99835 whole entry): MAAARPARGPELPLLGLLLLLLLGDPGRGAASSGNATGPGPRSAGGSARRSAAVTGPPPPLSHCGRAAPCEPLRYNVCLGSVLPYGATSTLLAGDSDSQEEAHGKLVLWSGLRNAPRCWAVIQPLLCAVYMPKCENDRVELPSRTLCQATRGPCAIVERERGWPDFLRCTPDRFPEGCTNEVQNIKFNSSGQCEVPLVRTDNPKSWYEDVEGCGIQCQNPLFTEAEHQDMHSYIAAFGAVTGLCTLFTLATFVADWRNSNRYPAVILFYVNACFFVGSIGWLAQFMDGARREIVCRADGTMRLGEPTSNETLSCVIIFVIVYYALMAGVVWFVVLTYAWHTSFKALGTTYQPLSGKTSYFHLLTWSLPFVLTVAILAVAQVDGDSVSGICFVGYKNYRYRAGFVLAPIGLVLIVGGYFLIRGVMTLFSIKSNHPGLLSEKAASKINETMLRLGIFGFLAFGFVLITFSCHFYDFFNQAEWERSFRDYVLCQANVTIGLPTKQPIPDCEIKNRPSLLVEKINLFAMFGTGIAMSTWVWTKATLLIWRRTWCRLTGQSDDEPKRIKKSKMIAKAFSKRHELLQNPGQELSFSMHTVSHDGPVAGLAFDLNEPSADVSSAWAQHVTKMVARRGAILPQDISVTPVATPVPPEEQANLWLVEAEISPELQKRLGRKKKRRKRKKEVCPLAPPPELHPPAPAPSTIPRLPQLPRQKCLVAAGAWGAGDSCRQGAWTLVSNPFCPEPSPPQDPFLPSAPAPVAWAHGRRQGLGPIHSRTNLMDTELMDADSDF

Consider `COc1cc(C(=O)NC(=N)Nc2cccc(NC(=O)c3ccccc3)c2)cc(OC)c1OC`, for which the IC50 – broadly, the point on the concentration scale where inhibition reaches its midpoint – came out at 290 nM in [1], 430 nM in assay [2] and 290 nM in [3].

For `CC1=C2C[C@H]3[C@@H](CC=C4C[C@@H](O)CC[C@@]43C)[C@@H]2CC[C@]12O[C@@H]1C[C@H](C)CN[C@H]1[C@H]2C` [CYCLOPAMINE], the inhibition (in general, the change of the read-out against control, counted positive when it falls) at 10 µM in [4] is 98%. Besides, the IC50 in assay [2] amounted to 620 nM; in assay [5], 100 nM.

Take `COc1cc(C(=O)NC(=S)Nc2cccc(NC(=O)c3ccccc3)c2)cc(OC)c1OC`: in [4], the inhibition at 10 µM stood at 96%. The IC50 in assay [1] stood at 650 nM; in assay [2], 900 nM; in assay [3], 650 nM; in [5] it was 338 nM; in [9] it was 300 nM. The inhibition in [6] stood at 96%; in assay [8], 15%. The outcome in assay [7] was inactive.

Take `COc1cc(C(=O)NC(=O)Nc2ccc(C)c(NC(=O)c3ccc(-c4ccccc4)cc3)c2)cc(OC)c1OC`: the inhibition at 10 µM in [4] turned out to be 101%. Besides, the IC50 worked out at 13 nM in assay [1], 25 nM in assay [2], 6 nM in [5] and 24 nM in [9]. Besides, the inhibition in assay [6] was found to be 99%; in assay [8], 96%. In assay [7], the result was inactive. Also, the “Ratio IC50” value in [10] and in [11] was 20 throughout.

Consider `COc1cc(C(=O)NC(=N)Nc2ccc(C)c(NC(=O)c3ccc(-c4ccccc4)cc3)c2)cc(OC)c1OC`, for which the IC50 in [1] is 15 nM; in [2], 11 nM; in assay [5], 6 nM; in assay [9], 5 nM. In addition, in assay [7], the result was inactive. Further, the “Ratio IC50” value in assay [10] and in assay [11] was 20 throughout.

As to `CS(=O)(=O)c1ccc(C(=O)Nc2ccc(Cl)c(-c3ccccn3)c2)c(Cl)c1` [VISMODEGIB], in assay [4], the inhibition at 10 µM came to 99%. For the same compound, the 50% inhibitory concentration (IC50) in assay [2] is 11 nM; in assay [5], 4 nM.

As to `COc1cccc(CN(C(=O)CC(C)(C)C)[C@H]2C[C@@H](C(=O)N3CCNCC3)N(Cc3ccc4c(c3)OCO4)C2)c1`, the IC50 in [1] amounted to 140 nM; in assay [2], 300 nM; in assay [5], 95 nM.

`COc1cc(C(=O)NC(=O)Nc2cccc(NC(=O)c3ccccc3)c2)cc(OC)c1OC`: the inhibition at 10 µM in assay [4] amounted to 101%. The IC50 in [1] worked out at 160 nM; in assay [2] it was 130 nM; in assay [3] it was 160 nM; in assay [5] it was 106 nM; in [9] it was 107 nM. In addition, the inhibition is 96% in [6] and 76% in [8]. Further, the outcome in [7] was inactive.

Turning to `COc1cc(C(=O)NC(=S)Nc2ccc(C)c(NC(=O)c3ccc(-c4ccccc4)cc3)c2)cc(OC)c1OC`, the inhibition at 10 µM in assay [4] was 100%. Besides, the IC50 was determined as 41 nM in assay [1], 60 nM in assay [2], 9 nM in assay [5] and 63 nM in [9]. Moreover, the inhibition in assay [6] and in assay [8] was 98% throughout. For the same compound, in assay [7], the result was inactive. Besides, the “Ratio IC50” value in assay [10] and in assay [11] was 20 each time.
